Data as given in ChEMBL document CHEMBL4184105, “Synthesis and biological evaluation of novel mono- and bivalent ASGP-R-targeted drug-conjugates” (Bioorg Med Chem Lett, 2018).
Calls of active or inactive are those of the source. The calls are words filed in the database; no cut-off is given here.

Assays:
[1] = Binding affinity to rabbit asialoglycoprotein receptor by SPR assay; parameters: species or system Oryctolagus cuniculus
[2] = Stability of compound at pH 5 after 24 hrs by HPLC-MS analysis; type: physicochemical; conditions: buffer, pH 5, 24 h
HepG2 [3] = assay: Induction of morphological changes in human HepG2 cells assessed as mitosis with more than 2 poles at 1 umol after 24 hrs by DAPI staining-based immunofluorescence assay; type: functional, cell-based
Procedure, shortened: (§1)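 HepG2 cells were fixed, permeabilized and immunostained with an anti-α-tubulin antibody, with nuclei counterstained by DAPI. Nuclear and cytoskeletal (microtubule, mitotic spindle) morphology was then examined by immunofluorescence microscopy alongside untreated cells.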

HepG2 [4] = assay: Induction of morphological changes in human HepG2 cells assessed as altered microtubule structure at 1 umol after 24 hrs by DAPI staining-based immunofluorescence assay; type: functional, cell-based; procedure, shortened: as §1
HepG2 [5] = assay: Cytotoxicity against human HepG2 cells by MTS assay; type: functional
HepG2 [6] = assay: Induction of morphological changes in human HepG2 cells assessed as abnormal nuclei at 1 umol after 24 hrs by DAPI staining-based immunofluorescence assay; type: functional, cell-based; procedure, shortened: as §1
[7] = Stability of compound at pH 7.4 after 24 hrs by HPLC-MS analysis; type: physicochemical; conditions: buffer, pH 7.4, 24 h

Row | Structure (SMILES) | Kd [1] | Stability [2] | Activity (HepG2 [3]) | Activity (HepG2 [4]) | CC50 (HepG2 [5]) | Activity (HepG2 [6]) | Stability [7]
1 | CC(=O)N[C@H]1[C@H](OCCCCCCNC(=O)CCOCC(COCCC(=O)NCCCCCCO[C@@H]2O[C@H](CO)[C@H](O)[C@H](O)[C@H]2NC(C)=O)(COCCC(=O)NCCCCCCO[C@@H]2O[C@H](CO)[C@H](O)[C@H](O)[C@H]2NC(C)=O)NC(=O)CCCCCCCCCCN=[N+]=[N-])O[C@H](CO)[C@H](O)[C@@H]1O | 2.16 nM | – | – | – | – | – | –
2 | CC(=O)O[C@H]1C(=O)[C@@]2(C)[C@H]([C@H](OC(=O)c3ccccc3)[C@]3(O)C[C@H](OC(=O)[C@H](O)[C@@H](NC(=O)c4ccccc4)c4ccccc4)C(C)=C1C3(C)C)[C@]1(OC(C)=O)CO[C@@H]1C[C@@H]2O [PACLITAXEL] | – | Stable | Active | Active | 120 to 210 nM | Active | Stable
3 | C=CCO[C@@H]1O[C@H](Cn2cc(CCCC(=O)O[C@H]3C[C@H]4OC[C@@]4(OC(C)=O)[C@H]4[C@H](OC(=O)c5ccccc5)[C@]5(O)C[C@H](OC(=O)[C@H](OC(=O)CCCc6cn(C[C@H]7O[C@@H](OCC=C)[C@H](NC(C)=O)[C@@H](O)[C@H]7O)nn6)[C@@H](NC(=O)c6ccccc6)c6ccccc6)C(C)=C([C@@H](OC(C)=O)C(=O)[C@]34C)C5(C)C)nn2)[C@H](O)[C@H](O)[C@H]1NC(C)=O | 0.327 nM | Stable | – | – | – | – | Stable
4 | C=CCO[C@@H]1O[C@H](Cn2cc(CCCC(=O)O[C@@H](C(=O)O[C@H]3C[C@@]4(O)[C@@H](OC(=O)c5ccccc5)[C@@H]5[C@]6(OC(C)=O)CO[C@@H]6C[C@H](O)[C@@]5(C)C(=O)[C@H](OC(C)=O)C(=C3C)C4(C)C)[C@@H](NC(=O)c3ccccc3)c3ccccc3)nn2)[C@H](O)[C@H](O)[C@H]1NC(C)=O | 0.161 nM | Stable | Active | Active | 3250 nM | Active | Stable
5 | CC(=O)N[C@@H]1[C@@H](O)[C@@H](O)[C@@H](CO)O[C@H]1n1cc(CCCC(=O)O[C@H]2C[C@H]3OC[C@@]3(OC(C)=O)[C@H]3[C@H](OC(=O)c4ccccc4)[C@]4(O)C[C@H](OC(=O)[C@H](OC(=O)CCCc5cn([C@@H]6O[C@H](CO)[C@H](O)[C@H](O)[C@H]6NC(C)=O)nn5)[C@@H](NC(=O)c5ccccc5)c5ccccc5)C(C)=C([C@@H](OC(C)=O)C(=O)[C@]23C)C4(C)C)nn1 | 1.39 nM | Stable | Active | Active | 22900 nM | Active | Stable
6 | CC(=O)N[C@H]1[C@H](OCCCCCCNC(=O)CCOCC(COCCC(=O)NCCCCCCO[C@@H]2O[C@H](CO)[C@H](O)[C@H](O)[C@H]2NC(C)=O)(COCCC(=O)NCCCCCCO[C@@H]2O[C@H](CO)[C@H](O)[C@H](O)[C@H]2NC(C)=O)NC(=O)CCCCCCCCCCn2cc(CCCC(=O)O[C@@H](C(=O)O[C@H]3C[C@@]4(O)[C@@H](OC(=O)c5ccccc5)[C@@H]5[C@]6(OC(C)=O)CO[C@@H]6C[C@H](O)[C@@]5(C)C(=O)[C@H](OC(C)=O)C(=C3C)C4(C)C)[C@@H](NC(=O)c3ccccc3)c3ccccc3)nn2)O[C@H](CO)[C@H](O)[C@@H]1O | 1.36 nM | Stable | – | – | 110 nM | – | Stable
7 | CC(=O)N[C@@H]1[C@@H](O)[C@@H](O)[C@@H](CO)O[C@H]1n1cc(CCCC(=O)O[C@@H](C(=O)O[C@H]2C[C@@]3(O)[C@@H](OC(=O)c4ccccc4)[C@@H]4[C@]5(OC(C)=O)CO[C@@H]5C[C@H](O)[C@@]4(C)C(=O)[C@H](OC(C)=O)C(=C2C)C3(C)C)[C@@H](NC(=O)c2ccccc2)c2ccccc2)nn1 | 2.21 nM | Stable | – | – | 92 nM | – | Stable
8 | CC(=O)N[C@H]1[C@H](OCCn2cc(CCCC(=O)O[C@@H](C(=O)O[C@H]3C[C@@]4(O)[C@@H](OC(=O)c5ccccc5)[C@@H]5[C@]6(OC(C)=O)CO[C@@H]6C[C@H](O)[C@@]5(C)C(=O)[C@H](OC(C)=O)C(=C3C)C4(C)C)[C@@H](NC(=O)c3ccccc3)c3ccccc3)nn2)O[C@H](CO)[C@H](O)[C@@H]1O | 249 nM | Stable | Active | Active | 820 nM | Active | Stable
9 | CC(=O)N[C@H]1[C@H](OCCn2cc(CCCC(=O)O[C@H]3C[C@H]4OC[C@@]4(OC(C)=O)[C@H]4[C@H](OC(=O)c5ccccc5)[C@]5(O)C[C@H](OC(=O)[C@H](OC(=O)CCCc6cn(CCO[C@@H]7O[C@H](CO)[C@H](O)[C@H](O)[C@H]7NC(C)=O)nn6)[C@@H](NC(=O)c6ccccc6)c6ccccc6)C(C)=C([C@@H](OC(C)=O)C(=O)[C@]34C)C5(C)C)nn2)O[C@H](CO)[C@H](O)[C@@H]1O | – | Stable | Active | Active | – | Active | Stable
